Target: KIX domain of p300/CBP (KIX–MLL interaction) (Mus musculus, UniProt P45481)
Assay: competition fluorescence polarization assay, inhibition of KIX–MLL interaction
Assay type: binding
Summary of the method: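 Competition fluorescence polarization format: test peptidomimetic competes with fluorescently labeled MLL peptide for KIX, and Ki is derived from the competition data.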

KIX domain of p300/CBP (KIX–MLL interaction), sequence (P45481 586-665 limits assumed): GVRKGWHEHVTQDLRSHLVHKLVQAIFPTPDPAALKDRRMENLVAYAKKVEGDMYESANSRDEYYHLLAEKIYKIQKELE

Ki: > 1000 µM
Substance: Ac-SDIMDFVLKNTP-NH2 [MLL^847–858, Ac-SDIMDFVLKNTP-NH2]
